Measurements from different studies.
Compare with care: the assays were run in different laboratories.
Target: Fibroblast growth factor receptor 4 (FGFR4, Homo sapiens, UniProt P22455)

SMILES	test	conditions	measurement	value
C1=C/COCc2cc(ccc2OCCN2CCCC2)Nc2nccc(n2)-c2cccc(c2)COC/1	binding	0.1 µM	remaining binding	100%
C=CC(=O)N1CCC([C@@H]2CCNc3c(C(N)=O)c(-c4ccc(Oc5ccccc5)cc4)nn32)CC1	cell-free assay	1 µM	inhibition	10%
COc1ccc2oc(-c3ccc4nc(N)oc4c3)c/c(=N\c3ccccc3NC(=O)CCN)c2c1	binding	1 µM	remaining binding	102%
C[C@H]1CC[C@H](n2c3cnccc3c3cnc(Nc4ccc5c(n4)CCN(C(=O)CO)C5)nc32)CC1	binding	1 µM	remaining binding	100%
C=CC(=O)N1CCC[C@@H](n2nc(-c3ccc(Oc4ccccc4)cc3)c3c(N)ncnc32)C1	enzyme activity, inhibitor	1 µM	inhibition	8%
CC(C)S(=O)(=O)c1ccc2nccc(Nc3ccc4sc(C5CCCC5)nc4c3)c2c1	enzyme activity, inhibitor	1 µM	activity vs control	108%
CCCCC(=O)Nc1ccc(-c2ccc3ncn(CCC)c(=O)c3c2)cn1	binding, competition with immobilised ligand	0.5 µM	remaining binding	100%
COc1ccc2[nH]c3c4[nH]c5ccc(OC)cc5c4c4c(c3c2c1)C(=O)NC4=O	binding	1 µM	remaining binding	85%
